Reference: ChEMBL document CHEMBL5678802, “Small-molecule p21-activated kinase inhibitor PF-3758309 is a potent inhibitor of oncogenic signaling and tumor growth” (Proc Natl Acad Sci U S A, 2010)
Activity calls are given as the source filed them. No cut-off for these calls is given here.

Assays:
[1] = target: Serine/threonine-protein kinase PAK 6 (Homo sapiens, UniProt Q9NQU5); assay: Inhibition of PAK6 (unknown origin) using EVPRRKSLVGTPYWM peptide as substrate assessed as inhibition constant in presence of ATP by biochemical assay
In short: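 PAK6 kinase domain activity coupled to NADH oxidation via pyruvate kinase/lactate dehydrogenase (2 mM phosphoenolpyruvate, 0.33 mM NADH, 15 units/mL each PK and LDH) in 50 mM Hepes pH 7.5, 1 mM DTT, 5 mM MgCl2, 0.5 mM peptide 7, 0.072 mM ATP. Initial rates by linear least-squares regression; Ki from competitive or tight-binding inhibition fits.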

[2] = target: Serine/threonine-protein kinase PAK 2 (Homo sapiens, UniProt Q13177); assay: Inhibition of PAK2 (unknown origin)
HCT-15 = assay: Antiproliferative activity against human HCT-15 cells assessed as inhibition of cell proliferation incubated for 3 days by CellTiter-Glo Luminescent Cell Viability Assay; format: functional, cell-based; conditions: HCT-15, 72 h
In short: (§1)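 Cancer cell lines seeded in 384-well plates on day 1; compound added on day 2 and left for 3 days. On day 5 all medium was aspirated, and viable cells were quantified by CellTiter-Glo luminescence, which measures cellular ATP. Dose-dependent effects on proliferation were determined.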

NCI-H647 = assay: Antiproliferative activity against human NCI-H647 cells assessed as inhibition of cell proliferation incubated for 3 days by CellTiter-Glo Luminescent Cell Viability Assay; format: functional, cell-based; conditions: NCI-H647, 72 h
In short: (§2)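 Cells of each line were plated in 384-well plates on day 1 and exposed to compound from day 2 for 3 days. On day 5 all medium was aspirated. Viable cell number was read by CellTiter-Glo luminescence, which quantifies cellular ATP.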

BXPC-3 = assay: Antiproliferative activity against human BXPC-3 cells assessed as inhibition of cell proliferation incubated for 3 days by CellTiter-Glo Luminescent Cell Viability Assay; format: functional, cell-based; conditions: BXPC-3, 72 h; in short: as §1
SU.86.86 = assay: Antiproliferative activity against human SU-86-86 cells assessed as inhibition of cell proliferation incubated for 3 days by CellTiter-Glo Luminescent Cell Viability Assay; format: functional, cell-based; conditions: SU.86.86, 72 h; in short: as §2
CAPAN-1 = assay: Antiproliferative activity against human CAPAN-1 cells assessed as inhibition of cell proliferation incubated for 3 days by CellTiter-Glo Luminescent Cell Viability Assay; format: functional, cell-based; conditions: CAPAN-1, 72 h; in short: as §1
ASPC1 = assay: Antiproliferative activity against human ASPC1 cells assessed as inhibition of cell proliferation incubated for 3 days by CellTiter-Glo Luminescent Cell Viability Assay; format: functional, cell-based; conditions: ASPC1, 72 h; in short: as §1
HCC38 = assay: Antiproliferative activity against human HCC38 cells assessed as inhibition of cell proliferation incubated for 3 days by CellTiter-Glo Luminescent Cell Viability Assay; format: functional, cell-based; conditions: HCC38, 72 h; in short: as §1
MDA-MB-468 = assay: Antiproliferative activity against human MDA-MB-468 cells assessed as inhibition of cell proliferation incubated for 3 days by CellTiter-Glo Luminescent Cell Viability Assay; format: functional, cell-based; conditions: MDA-MB-468, 72 h; in short: as §1
HCT-116 [3] = assay: Inhibition of anchorage independent cell growth in human HCT-116 cells incubated for 6 days by Alamar blue reagent based fluorescence plate reader analysis; format: functional; conditions: HCT-116, 144 h
[4] = target: cGMP-dependent protein kinase 1 (Homo sapiens) (UniProt Q13976); assay: Inhibition of human PRKG1 in presence of ATP relative to control; conditions: concentration not given here
[5] = target: T1, Receptor-type tyrosine-protein kinase FLT3 (Homo sapiens, UniProt P36888); assay: Inhibition of human FLT3 in presence of ATP
T1 sequence (P36888 whole entry): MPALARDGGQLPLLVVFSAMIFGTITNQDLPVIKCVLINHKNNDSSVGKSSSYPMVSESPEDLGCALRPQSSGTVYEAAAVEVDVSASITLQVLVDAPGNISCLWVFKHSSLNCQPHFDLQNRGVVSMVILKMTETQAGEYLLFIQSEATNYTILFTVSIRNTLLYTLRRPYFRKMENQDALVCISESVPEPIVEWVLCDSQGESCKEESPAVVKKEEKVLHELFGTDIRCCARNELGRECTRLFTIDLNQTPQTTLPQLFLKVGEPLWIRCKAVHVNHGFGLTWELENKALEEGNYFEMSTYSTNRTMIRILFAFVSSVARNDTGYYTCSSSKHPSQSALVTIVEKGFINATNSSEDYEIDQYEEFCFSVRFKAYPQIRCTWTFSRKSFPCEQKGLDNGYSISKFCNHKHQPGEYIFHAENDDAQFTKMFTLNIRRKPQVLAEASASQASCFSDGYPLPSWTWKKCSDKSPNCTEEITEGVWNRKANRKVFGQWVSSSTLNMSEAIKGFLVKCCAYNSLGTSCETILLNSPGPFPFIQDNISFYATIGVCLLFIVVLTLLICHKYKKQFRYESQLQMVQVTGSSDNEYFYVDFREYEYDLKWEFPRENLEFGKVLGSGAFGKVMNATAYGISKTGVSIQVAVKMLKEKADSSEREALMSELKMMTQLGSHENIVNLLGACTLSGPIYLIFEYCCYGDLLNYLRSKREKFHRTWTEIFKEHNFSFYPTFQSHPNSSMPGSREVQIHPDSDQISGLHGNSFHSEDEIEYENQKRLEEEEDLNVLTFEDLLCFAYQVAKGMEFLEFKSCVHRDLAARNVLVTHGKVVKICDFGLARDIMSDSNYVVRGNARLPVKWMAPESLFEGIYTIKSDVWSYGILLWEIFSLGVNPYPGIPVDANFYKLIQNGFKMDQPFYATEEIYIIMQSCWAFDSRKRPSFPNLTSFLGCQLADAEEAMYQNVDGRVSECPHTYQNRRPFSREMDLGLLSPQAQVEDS

[6] = target: Tyrosine-protein kinase Yes (Homo sapiens, UniProt P07947); assay: Inhibition of human YES1 in presence of ATP
[7] = target: T1, Receptor-type tyrosine-protein kinase FLT3; assay: Inhibition of human FLT3 in presence of ATP by cellular assay
[8] = Inhibition of NF-kappaB signaling in HEK293T cells preincubated with compound for 0.5 hrs followed by TNFalpha stimulation and measured after 7 hrs by Steady-Glo luciferase assay; format: cell-based; conditions: Homo sapiens, HEK-293T
HCT-116 [9] = assay: Downregulation of camptothecin-induced phospho-S474-PAK4 level in human HCT-116 cells at 1 uM preincubated with compound for 15 mins followed by camptothecin stimulation and measured after 20 hrs by Western blot analysis; format: functional, cell-based; conditions: time 20.25 hrs
DLD-1 = assay: Antitumor activity against PAK4 -/+ human DLD-1 cells xenografted in nude mouse assessed as tumor growth inhibition at 10 mg/kg, po administered once daily for 9 to 18 days relative to control; format: functional; conditions: time 9-18 day, read-out: TGI
In short: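 Tumor cells were implanted s.c. into the right flank of female nu/nu nude mice aged 6–8 weeks. Animals were randomized into treatment groups once tumors were established (example: day 8 postimplant, about 170 mm3, animals >22 g). Compound in 0.5% methylcellulose was given by oral gavage. Tumors were measured with calipers two to three times per week.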

HCT-116 [10] = assay: Antitumor activity against human HCT-116 cells xenografted in nude mouse assessed as tumor growth inhibition at 1.1 mg/kg administered via pump for 9 days relative to control; format: functional; conditions: HCT-116, 216 h, time 9 day, read-out: TGI

Chain of Tyrosine-protein kinase Yes (P07947 whole entry): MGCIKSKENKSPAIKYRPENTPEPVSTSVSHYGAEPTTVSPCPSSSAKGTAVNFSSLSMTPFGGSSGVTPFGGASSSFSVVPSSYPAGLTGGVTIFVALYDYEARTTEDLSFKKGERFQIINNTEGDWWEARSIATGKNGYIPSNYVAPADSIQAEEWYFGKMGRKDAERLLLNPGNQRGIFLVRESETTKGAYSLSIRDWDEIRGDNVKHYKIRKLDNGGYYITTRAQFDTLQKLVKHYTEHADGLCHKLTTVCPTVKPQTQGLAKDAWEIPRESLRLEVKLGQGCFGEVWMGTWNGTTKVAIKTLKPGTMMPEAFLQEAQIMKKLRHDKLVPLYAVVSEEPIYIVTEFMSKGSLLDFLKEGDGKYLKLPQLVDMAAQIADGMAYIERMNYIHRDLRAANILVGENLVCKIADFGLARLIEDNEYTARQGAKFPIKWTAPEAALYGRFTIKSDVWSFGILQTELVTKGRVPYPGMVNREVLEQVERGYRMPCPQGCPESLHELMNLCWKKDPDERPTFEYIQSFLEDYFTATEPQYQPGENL
Chain of Serine/threonine-protein kinase PAK 6 (Q9NQU5 whole entry, the tested form may be a part): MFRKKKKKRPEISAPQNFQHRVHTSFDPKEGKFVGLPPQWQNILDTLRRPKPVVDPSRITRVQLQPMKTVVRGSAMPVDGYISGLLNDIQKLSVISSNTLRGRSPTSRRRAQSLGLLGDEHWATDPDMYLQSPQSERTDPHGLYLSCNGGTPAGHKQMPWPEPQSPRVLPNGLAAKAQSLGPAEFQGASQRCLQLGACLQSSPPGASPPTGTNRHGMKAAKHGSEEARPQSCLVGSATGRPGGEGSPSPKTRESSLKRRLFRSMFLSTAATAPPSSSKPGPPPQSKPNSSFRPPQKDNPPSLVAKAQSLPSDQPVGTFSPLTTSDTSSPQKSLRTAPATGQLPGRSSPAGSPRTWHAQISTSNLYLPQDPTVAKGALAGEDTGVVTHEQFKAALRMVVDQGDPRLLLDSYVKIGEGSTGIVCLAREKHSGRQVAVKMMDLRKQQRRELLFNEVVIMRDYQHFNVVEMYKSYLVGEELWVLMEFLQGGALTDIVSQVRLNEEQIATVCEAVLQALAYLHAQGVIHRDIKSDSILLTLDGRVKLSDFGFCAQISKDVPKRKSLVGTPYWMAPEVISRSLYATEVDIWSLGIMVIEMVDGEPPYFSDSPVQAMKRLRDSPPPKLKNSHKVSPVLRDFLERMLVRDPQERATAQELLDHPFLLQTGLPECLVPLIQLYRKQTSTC
Chain of cGMP-dependent protein kinase 1 (Homo sapiens) (Q13976 whole entry): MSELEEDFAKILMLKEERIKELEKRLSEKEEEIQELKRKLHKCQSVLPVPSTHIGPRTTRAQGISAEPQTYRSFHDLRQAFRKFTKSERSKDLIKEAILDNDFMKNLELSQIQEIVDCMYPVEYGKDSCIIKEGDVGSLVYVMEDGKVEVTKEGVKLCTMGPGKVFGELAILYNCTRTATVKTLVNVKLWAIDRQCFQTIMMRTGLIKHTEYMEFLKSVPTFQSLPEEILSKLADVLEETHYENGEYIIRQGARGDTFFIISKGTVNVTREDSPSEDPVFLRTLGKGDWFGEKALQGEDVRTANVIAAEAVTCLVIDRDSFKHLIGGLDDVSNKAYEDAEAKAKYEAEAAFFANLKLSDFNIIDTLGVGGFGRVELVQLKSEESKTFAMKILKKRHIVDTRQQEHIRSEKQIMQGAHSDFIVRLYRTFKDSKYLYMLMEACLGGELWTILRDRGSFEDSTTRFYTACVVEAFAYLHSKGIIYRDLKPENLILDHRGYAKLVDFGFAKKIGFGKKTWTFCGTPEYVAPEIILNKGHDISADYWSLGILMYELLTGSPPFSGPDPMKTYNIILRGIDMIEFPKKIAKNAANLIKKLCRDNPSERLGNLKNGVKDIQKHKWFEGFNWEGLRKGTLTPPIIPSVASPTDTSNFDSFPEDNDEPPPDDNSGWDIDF
Chain of Serine/threonine-protein kinase PAK 2 (Q13177 whole entry): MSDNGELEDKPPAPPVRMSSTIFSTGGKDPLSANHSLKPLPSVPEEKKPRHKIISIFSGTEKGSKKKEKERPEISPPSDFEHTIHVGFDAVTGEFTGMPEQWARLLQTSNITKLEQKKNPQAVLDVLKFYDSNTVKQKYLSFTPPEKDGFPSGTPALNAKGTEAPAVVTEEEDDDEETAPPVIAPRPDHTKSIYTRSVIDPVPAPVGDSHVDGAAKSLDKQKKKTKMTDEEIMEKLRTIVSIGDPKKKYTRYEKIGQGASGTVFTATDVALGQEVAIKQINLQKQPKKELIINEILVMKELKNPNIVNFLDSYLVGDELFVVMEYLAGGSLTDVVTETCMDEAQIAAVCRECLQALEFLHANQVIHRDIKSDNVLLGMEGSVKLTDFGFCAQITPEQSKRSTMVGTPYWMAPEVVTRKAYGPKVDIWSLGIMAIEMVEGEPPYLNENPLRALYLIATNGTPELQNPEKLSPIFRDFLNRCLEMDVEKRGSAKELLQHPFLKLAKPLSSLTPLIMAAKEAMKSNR

Ki [1]: 17.1 nM
IC50 [2]: 190 nM
IC50 (HCT-15): 10000 nM
IC50 (NCI-H647): 36 nM
IC50 (BXPC-3): 39 nM
IC50 (ASPC1): 1800 nM
IC50 (HCC38): 0.52 nM
IC50 (MDA-MB-468): 0.63 nM
IC50 (HCT-116 [3]): 0.24 nM
inhibition [4]: 97%
IC50 [5]: 96 nM
IC50 [6]: 47 nM
IC50 [7]: 407 nM
IC50 [8]: 24.2 nM
SMILES: Cc1nc(Nc2n[nH]c3c2CN(C(=O)N[C@H](CN(C)C)c2ccccc2)C3(C)C)c2sccc2n1 [PF-03758309]
IC50 (SU.86.86): 898 nM
IC50 (CAPAN-1): 1100 nM
Activity (HCT-116 [9]): Active
inhibition in vivo at 10 mg/kg (DLD-1): 0%
inhibition in vivo at 1.1 mg/kg (HCT-116 [10]): 104%
